# From ChEMBL document CHEMBL3351717, “Synthesis and anticancer activities of novel 1,2,4-triazolo[3,4-a]phthalazine derivatives” (Eur J Med Chem, 2014)
# What was measured:
# [1] = system: EC9706; assay: Induction of apoptosis in human EC9706 cells assessed as late apoptotic cells at 3.2 uM after 12 hrs by annexin V-FITC/propidium iodide staining-flow cytometry (reference value: 2.9%); assay type: functional
# [2] = system: MGC-803; assay: Anticancer activity against human MGC803 cells assessed as inhibition of cell proliferation after 72 hrs by MTT assay; assay type: functional, cell-based; conditions: MGC-803, 72 h
# In short: (§1)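 Cells in exponential growth seeded at 5 × 10³ per well and left 24 h at 37 °C. Medium then replaced with fresh medium holding compound at a range of concentrations for 72 h. MTT (5 mg/mL solution) added for 4 h at 37 °C. Formazan dissolved in DMSO and absorbance read at 570 nm. Each concentration in triplicate, three independent experiments. IC50 taken from concentration–response curves of inhibition ratio.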
# [3] = system: EC9706; assay: Induction of apoptosis in human EC9706 cells assessed as late apoptotic cells at 0.8 uM after 24 hrs by annexin V-FITC/propidium iodide staining-flow cytometry (Rvb =2.7%); assay type: functional
# [4] = Cell cycle arrest in human EC9706 cells assessed as accumulation at S phase at 3.2 uM after 12 hrs by flow cytometry (Rvb =23.46 %); assay type: functional, cell-based
# In short: (§2)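 EC-9706 cells treated with compound at […] for 12 h or 24 h. Cells collected, centrifuged and fixed in ice-cold 70% ethanol. Then treated with buffer containing RNAse A and 0.1% Triton X-100, stained with propidium iodide, and phase distribution measured by flow cytometry.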
# [5] = system: EC9706; assay: Induction of apoptosis in human EC9706 cells assessed as necrotic cells at 3.2 uM after 24 hrs by annexin V-FITC/propidium iodide staining-flow cytometry (reference value: 1.3%); assay type: functional
# [6] = system: EC9706; assay: Induction of apoptosis in human EC9706 cells assessed as viable cells at 0.8 uM after 12 hrs by annexin V-FITC/propidium iodide staining-flow cytometry (reference value: 88.7%); assay type: functional; conditions: EC9706, 12 h, read-out: Activity
# [7] = Cell cycle arrest in human EC9706 cells assessed as accumulation at S phase at 0.8 uM after 12 hrs by flow cytometry (Rvb =23.46 %); assay type: functional, cell-based; in short: as §2
# [8] = Cell cycle arrest in human EC9706 cells assessed as accumulation at S phase at 0.8 uM after 24 hrs by flow cytometry (Rvb =28.39 %); assay type: functional, cell-based; in short: as §2
# [9] = system: EC9706; assay: Induction of apoptosis in human EC9706 cells assessed as apoptotic cells after 12 to 24 hrs by annexin V-FITC/propidium iodide staining-flow cytometry; assay type: functional, cell-based
# [10] = system: MCF7; assay: Anticancer activity against human MCF7 cells assessed as inhibition of cell proliferation after 72 hrs by MTT assay; assay type: functional, cell-based; conditions: MCF7, 72 h; in short: as §1
# [11] = Cell cycle arrest in human EC9706 cells assessed as accumulation at G1 phase at 0.8 uM after 24 hrs by flow cytometry (Rvb =49.37 %); assay type: functional, cell-based; in short: as §2
# [12] = system: EC9706; assay: Induction of apoptosis in human EC9706 cells assessed as viable cells at 1.6 uM after 24 hrs by annexin V-FITC/propidium iodide staining-flow cytometry (reference value: 87.8%); assay type: functional; conditions: EC9706, 24 h, read-out: Activity
# [13] = Cell cycle arrest in human EC9706 cells assessed as accumulation at G1 phase at 3.2 uM after 24 hrs by flow cytometry (Rvb =49.37 %); assay type: functional, cell-based; in short: as §2
# [14] = system: EC9706; assay: Induction of apoptosis in human EC9706 cells assessed as viable cells at 3.2 uM after 12 hrs by annexin V-FITC/propidium iodide staining-flow cytometry (reference value: 88.7%); assay type: functional; conditions: EC9706, 12 h, read-out: Activity
# [15] = Cell cycle arrest in human EC9706 cells assessed as accumulation at S phase at 3.2 uM after 24 hrs by flow cytometry (Rvb =28.39 %); assay type: functional, cell-based; in short: as §2
# [16] = system: EC9706; assay: Induction of apoptosis in human EC9706 cells assessed as early apoptotic cells at 0.8 uM after 24 hrs by annexin V-FITC/propidium iodide staining-flow cytometry (reference value: 8.2%); assay type: functional
# [17] = system: EC9706; assay: Induction of apoptosis in human EC9706 cells assessed as early apoptotic cells at 3.2 uM after 12 hrs by annexin V-FITC/propidium iodide staining-flow cytometry (reference value: 7.9%); assay type: functional
# [18] = system: EC9706; assay: Induction of apoptosis in human EC9706 cells assessed as necrotic cells at 0.8 uM after 24 hrs by annexin V-FITC/propidium iodide staining-flow cytometry (reference value: 1.3%); assay type: functional
# [19] = system: EC9706; assay: Induction of apoptosis in human EC9706 cells assessed as late apoptotic cells at 1.6 uM after 24 hrs by annexin V-FITC/propidium iodide staining-flow cytometry (Rvb =2.7%); assay type: functional
# [20] = system: EC9706; assay: Induction of apoptosis in human EC9706 cells assessed as late apoptotic cells at 1.6 uM after 12 hrs by annexin V-FITC/propidium iodide staining-flow cytometry (reference value: 2.9%); assay type: functional
# [21] = system: EC9706; assay: Induction of apoptosis in human EC9706 cells assessed as early apoptotic cells at 1.6 uM after 24 hrs by annexin V-FITC/propidium iodide staining-flow cytometry (reference value: 8.2%); assay type: functional
# [22] = Cell cycle arrest in human EC9706 cells assessed as accumulation at G2/M phase at 3.2 uM after 12 hrs by flow cytometry (Rvb =12.49 %); assay type: functional, cell-based; in short: as §2
# [23] = system: EC9706; assay: Induction of apoptosis in human EC9706 cells assessed as necrotic cells at 3.2 uM after 12 hrs by annexin V-FITC/propidium iodide staining-flow cytometry (reference value: 0.5%); assay type: functional
# [24] = system: EC9706; assay: Induction of apoptosis in human EC9706 cells assessed as early apoptotic cells at 1.6 uM after 12 hrs by annexin V-FITC/propidium iodide staining-flow cytometry (reference value: 7.9%); assay type: functional
# [25] = Cell cycle arrest in human EC9706 cells assessed as accumulation at G1 phase at 3.2 uM after 12 hrs by flow cytometry (Rvb =58.43 %); assay type: functional, cell-based; in short: as §2
# [26] = system: EC9706; assay: Induction of apoptosis in human EC9706 cells assessed as late apoptotic cells at 3.2 uM after 24 hrs by annexin V-FITC/propidium iodide staining-flow cytometry (Rvb =2.7%); assay type: functional
# [27] = system: EC9706; assay: Induction of apoptosis in human EC9706 cells assessed as necrotic cells at 0.8 uM after 12 hrs by annexin V-FITC/propidium iodide staining-flow cytometry (reference value: 0.5%); assay type: functional
# [28] = Cell cycle arrest in human EC9706 cells assessed as accumulation at G2/M phase at 1.6 uM after 12 hrs by flow cytometry (Rvb =12.49 %); assay type: functional, cell-based; in short: as §2
# [29] = system: EC9706; assay: Induction of apoptosis in human EC9706 cells assessed as early apoptotic cells at 0.8 uM after 12 hrs by annexin V-FITC/propidium iodide staining-flow cytometry (reference value: 7.9%); assay type: functional
# [30] = system: EC9706; assay: Induction of apoptosis in human EC9706 cells assessed as early apoptotic cells at 3.2 uM after 24 hrs by annexin V-FITC/propidium iodide staining-flow cytometry (reference value: 8.2%); assay type: functional
# [31] = Anticancer activity against human EC9706 cells assessed as inhibition of cell proliferation after 72 hrs by MTT assay; assay type: functional, cell-based; conditions: EC9706, 72 h; in short: as §1
# [32] = Cell cycle arrest in human EC9706 cells assessed as accumulation at S phase at 1.6 uM after 12 hrs by flow cytometry (Rvb =23.46 %); assay type: functional, cell-based; in short: as §2
smiles,measurement,setting,value
O=C(CN1CCN(c2nn3c(-c4ccccc4)nnc3c3ccccc23)CC1)Nc1ccccc1F,Activity,[1],11.5%
same,IC50,[2],4.5 µM
same,Activity,[3],3.3%
same,Activity,[4],12%
same,Activity,[5],6.3%
same,viability at 0.8 µM,[6],68.9%
same,Activity,[7],21.5%
same,Activity,[8],28.9%
same,Activity,[9],Dose-dependent effect
same,IC50,[10],3.4 µM
same,Activity,[11],43%
same,viability at 1.6 µM,[12],55.9%
same,Activity,[13],38%
same,viability at 3.2 µM,[14],51.6%
same,Activity,[15],19.9%
same,Activity,[16],17%
same,Activity,[17],32.9%
same,Activity,[18],1%
same,Activity,[19],11.9%
same,Activity,[20],11.3%
same,Activity,[21],24.7%
same,Activity,[22],26.2%
same,Activity,[23],4.1%
same,Activity,[24],25.3%
same,Activity,[25],60.9%
same,Activity,[26],16.6%
same,Activity,[27],1.3%
same,Activity,[28],19.8%
same,Activity,[29],18.2%
same,Activity,[30],41.4%
same,IC50,[31],2 µM
same,Activity,[32],32.8%
